What was measured:
[1] = Multiple ascending dose part; format: in vivo, human
Summary of the method: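 Healthy men, double-blind, randomized 6 active:2 placebo per cohort. Oral test compound or placebo once daily for 14 days, each dose after a moderate-fat meal (~600 calories, ~30% from fat). An expansion cohort (24 planned) assessed GI tolerability. Monitoring covered AEs, physical exams, vital signs, ECGs, clinical labs, suicidal risk, and GI and hepatobiliary abnormalities. AEs were MedDRA 21.0-coded and summarized descriptively.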

[2] = Multiple ascending dose part; format: in vivo, human; conditions: for AUC / Cmax / Tmax: human, plasma, oral, multiple‐dose; for AUC: AUC0‐24, geometric mean (%CVb); for Cmax: geometric mean (%CVb); for Tmax: median (range)
[3] = Relative bioavailability study: safety and tolerability; format: in vivo, human
[4] = Lowest observed adverse effect level in dogs; format: in vivo
HIV‐1 subtypes = assay: Inhibition across HIV‐1 subtypes; conditions: background statement, no reference given
[5] = 50 mg once daily for 14 days (N = 6)
[6] = 100 mg once daily for 14 days (N = 6)
[7] = 200 mg once daily for 14 days (N = 25; cohort 5 and expansion cohort)
[8] = 320 mg once daily for 14 days (N = 7)
[9] = Part 2, across 58 participants (GSK3640254 n = 44 or placebo n = 14)

C=C(C)[C@@H]1CC[C@]2(NCCN3CCS(=O)(=O)CC3)CC[C@]3(C)[C@H](CC[C@@H]4[C@@]5(C)CC=C(C6=CC[C@@](CF)(C(=O)O)CC6)C(C)(C)[C@@H]5CC[C@]43C)[C@@H]12 [GSK3640254]
Adverse event: Abdominal distension [1, 5]: 0 n (%)
Adverse event: Abdominal pain [1, 5]: 1 (17) n (%)
Adverse event: Abnormal dreams [1, 5]: 0 n (%)
Adverse event: Agitation [1, 5]: 0 n (%)
Adverse event: Any event [1, 5]: 4 (67) n (%)
Adverse event: Arthropod bite [1, 5]: 0 n (%)
Adverse event: Back pain [1, 5]: 0 n (%)
Adverse event: Catheter‐site bruise [1, 5]: 0 n (%)
Adverse event: Catheter‐site pain [1, 5]: 0 n (%)
Adverse event: Constipation [1, 5]: 0 n (%)
Adverse event: Contact dermatitis [1, 5]: 1 (17) n (%)
Adverse event: Contusion [1, 5]: 1 (17) n (%)
Adverse event: Disturbance in attention [1, 5]: 0 n (%)
Adverse event: Dizziness [1, 5]: 1 (17) n (%)
Adverse event: Dry skin [1, 5]: 0 n (%)
Adverse event: Fatigue [1, 5]: 2 (33) n (%)
Adverse event: Gastrointestinal disorders [1, 5]: 2 (33) n (%)
Adverse event: Headache [1, 5]: 3 (50) n (%)
Adverse event: Lethargy [1, 5]: 0 n (%)
Adverse event: Musculoskeletal stiffness [1, 5]: 1 (17) n (%)
Adverse event: Nausea [1, 5]: 0 n (%)
Adverse event: Oropharyngeal pain [1, 5]: 0 n (%)
Adverse event: Rash [1, 5]: 0 n (%)
Adverse event: Somnolence [1, 5]: 1 (17) n (%)
Adverse event: Vessel puncture site bruise [1, 5]: 0 n (%)
Adverse event: Abdominal distension [1, 6]: 0 n (%)
Adverse event: Abdominal pain [1, 6]: 0 n (%)
Adverse event: Abnormal dreams [1, 6]: 0 n (%)
Adverse event: Agitation [1, 6]: 1 (17) n (%)
Adverse event: Any event [1, 6]: 5 (83) n (%)
Adverse event: Arthropod bite [1, 6]: 0 n (%)
Adverse event: Back pain [1, 6]: 1 (17) n (%)
Adverse event: Catheter‐site bruise [1, 6]: 1 (17) n (%)
Adverse event: Catheter‐site pain [1, 6]: 0 n (%)
Adverse event: Constipation [1, 6]: 0 n (%)
Adverse event: Contact dermatitis [1, 6]: 0 n (%)
Adverse event: Contusion [1, 6]: 1 (17) n (%)
Adverse event: Disturbance in attention [1, 6]: 0 n (%)
Adverse event: Dizziness [1, 6]: 2 (33) n (%)
Adverse event: Dry skin [1, 6]: 0 n (%)
Adverse event: Fatigue [1, 6]: 1 (17) n (%)
Adverse event: Gastrointestinal disorders [1, 6]: 0 n (%)
Adverse event: Headache [1, 6]: 1 (17) n (%)
Adverse event: Lethargy [1, 6]: 0 n (%)
Adverse event: Musculoskeletal stiffness [1, 6]: 0 n (%)
Adverse event: Nausea [1, 6]: 0 n (%)
Adverse event: Oropharyngeal pain [1, 6]: 0 n (%)
Adverse event: Rash [1, 6]: 0 n (%)
Adverse event: Somnolence [1, 6]: 0 n (%)
Adverse event: Vessel puncture site bruise [1, 6]: 0 n (%)
Adverse event: Abdominal distension [1, 7]: 1 (4) n (%)
Adverse event: Abdominal pain [1, 7]: 1 (4) n (%)
Adverse event: Abnormal dreams [1, 7]: 2 (8) n (%)
Adverse event: Agitation [1, 7]: 1 (4) n (%)
Adverse event: Any event [1, 7]: 19 (76) n (%)
Adverse event: Arthropod bite [1, 7]: 0 n (%)
Adverse event: Back pain [1, 7]: 2 (8) n (%)
Adverse event: Catheter‐site bruise [1, 7]: 1 (4) n (%)
Adverse event: Catheter‐site pain [1, 7]: 0 n (%)
Adverse event: Constipation [1, 7]: 2 (8) n (%)
Adverse event: Contact dermatitis [1, 7]: 7 (28) n (%)
Adverse event: Contusion [1, 7]: 3 (12) n (%)
Adverse event: Disturbance in attention [1, 7]: 1 (4) n (%)
Adverse event: Dizziness [1, 7]: 2 (8) n (%)
Adverse event: Dry skin [1, 7]: 0 n (%)
Adverse event: Fatigue [1, 7]: 1 (4) n (%)
Adverse event: Gastrointestinal disorders [1, 7]: 6 (24) n (%)
Adverse event: Headache [1, 7]: 3 (12) n (%)
Adverse event: Lethargy [1, 7]: 1 (4) n (%)
Adverse event: Musculoskeletal stiffness [1, 7]: 1 (4) n (%)
Adverse event: Nausea [1, 7]: 1 (4) n (%)
Adverse event: Oropharyngeal pain [1, 7]: 1 (4) n (%)
Adverse event: Rash [1, 7]: 1 (4) n (%)
Adverse event: Somnolence [1, 7]: 0 n (%)
Adverse event: Vessel puncture site bruise [1, 7]: 1 (4) n (%)
Adverse event: Abdominal distension [1, 8]: 0 n (%)
Adverse event: Abdominal pain [1, 8]: 0 n (%)
Adverse event: Abnormal dreams [1, 8]: 0 n (%)
Adverse event: Agitation [1, 8]: 0 n (%)
Adverse event: Any event [1, 8]: 6 (86) n (%)
Adverse event: Arthropod bite [1, 8]: 2 (29) n (%)
Adverse event: Back pain [1, 8]: 0 n (%)
Adverse event: Catheter‐site bruise [1, 8]: 0 n (%)
Adverse event: Catheter‐site pain [1, 8]: 1 (14) n (%)
Adverse event: Constipation [1, 8]: 0 n (%)
Adverse event: Contact dermatitis [1, 8]: 0 n (%)
Adverse event: Contusion [1, 8]: 0 n (%)
Adverse event: Disturbance in attention [1, 8]: 0 n (%)
Adverse event: Dizziness [1, 8]: 1 (14) n (%)
Adverse event: Dry skin [1, 8]: 1 (14) n (%)
Adverse event: Fatigue [1, 8]: 0 n (%)
Adverse event: Gastrointestinal disorders [1, 8]: 2 (29) n (%)
Adverse event: Headache [1, 8]: 2 (29) n (%)
Adverse event: Lethargy [1, 8]: 1 (14) n (%)
Adverse event: Musculoskeletal stiffness [1, 8]: 0 n (%)
Adverse event: Nausea [1, 8]: 1 (14) n (%)
Adverse event: Oropharyngeal pain [1, 8]: 1 (14) n (%)
Adverse event: Rash [1, 8]: 0 n (%)
Adverse event: Somnolence [1, 8]: 1 (14) n (%)
Adverse event: Vessel puncture site bruise [1, 8]: 0 n (%)
participants reporting palpitations ([1]; Part 2, 200‐mg + expansion cohort, one participant, mild, unrelated to study drug): 2%
most common AEs: contact dermatitis [1, 9]: 13.8%
most common AEs: dizziness [1, 9]: 12.1%
most common AEs: headache [1, 9]: 25.9%
participants discontinued because of grade 1 maculopapular rash ([1]; expansion cohort, one participant): 2%
AUC ([2]; 50 mg, Day 1, 50 mg, N = 6): 2860 ng·h/mL
Cmax ([2]; 50 mg, Day 1, 50 mg, N = 6): 215 ng/mL
Tmax ([2]; 50 mg, Day 1, 50 mg, N = 6): 3.8 h
AUC ([2]; 100 mg, Day 1, 100 mg, N = 6): 6800 ng·h/mL
Cmax ([2]; 100 mg, Day 1, 100 mg, N = 6): 536 ng/mL
Tmax ([2]; 100 mg, Day 1, 100 mg, N = 6): 4.3 h
AUC ([2]; 320 mg, Day 1, 320 mg, N = 7): 13500 ng·h/mL
Cmax ([2]; 320 mg, Day 1, 320 mg, N = 7): 1040 ng/mL
Tmax ([2]; 320 mg, Day 1, 320 mg, N = 7): 4 h
increase in exposure upon repeat dosing ([2]; in vivo): two‐ to three‐fold
dose‐proportionality of Cmax and AUC ([2]; multiple‐dose administration 50‐320 mg): trend toward less than dose‐proportional increases in exposure
time to steady state ([2]; repeat once‐daily dosing): ≤ 8 days
attainment of steady state (slope of trough concentration vs time close to zero) ([2]; trough concentrations from all participants): ≤ 8 days
changes in laboratory values, vital signs, or ECG parameters ([3]; in vivo): No clinically significant changes in laboratory values, vital signs, or ECG parameters
participants reporting at least one AE ([3]; of the 14 total participants, all mild): 50%
maximum recommended starting dose [MRSD] based on lowest observed adverse effect level in dogs ([4]; calculated from dog level of 1 mg/kg): approximately 3.2 mg
lowest observed adverse effect level ([4]; dogs, absence of a NOAEL in dogs): 1 mg/kg
inhibition across HIV‐1 subtypes (HIV‐1 subtypes): broad‐spectrum inhibition across various HIV‐1 subtypes
